Sampled rows, rich in hits. Any-hit rate of the full collection: about 1.8%.
NPY1 pot ag – potentiators or agonists of human neuropeptide Y receptor Y1 | NPY-Y1 expressing cells, potentiator/agonist activation | AID 1304 | 220,000 tested, 0.37% active | activation, % at 3.6 µM; in the data active means activation above about 33%, passing the limit was not always enough;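 further: cells stimulated with NPY at EC10 then isoproterenol at EC100; 0% = low agonist plus stimulus and 100% = saturating agonist plus stimulus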
NPY-Y2 antag – NPY-Y2 (human) receptor antagonism. P49146. 140,000 tested, 0.99% active. inhibition, % at 2.7 µM. NPY-Y2 expressing cells, antagonist mode. AID 793; in the data active means inhibition above about 17%;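 further: 0% = vehicle with agonist challenge and 100% = reference antagonist with challenge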
Target sequence (P49146 whole entry, looked up): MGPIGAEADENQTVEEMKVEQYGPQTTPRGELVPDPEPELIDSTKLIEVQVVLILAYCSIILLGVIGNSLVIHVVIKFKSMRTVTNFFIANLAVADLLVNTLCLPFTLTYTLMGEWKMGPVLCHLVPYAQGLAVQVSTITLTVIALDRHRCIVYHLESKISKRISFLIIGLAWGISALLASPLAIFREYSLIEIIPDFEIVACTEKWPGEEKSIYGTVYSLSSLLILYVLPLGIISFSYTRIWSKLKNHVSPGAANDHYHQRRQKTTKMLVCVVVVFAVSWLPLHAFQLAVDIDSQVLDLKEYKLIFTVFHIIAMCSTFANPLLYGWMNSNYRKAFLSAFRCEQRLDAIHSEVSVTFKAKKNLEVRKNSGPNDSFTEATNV
NPY-Y2 PAM-ag – human NPY-Y2 potentiation or agonism, primary screen; P49146; cells expressing NPY-Y2, potentiator/agonist read-out; activation, % at 3.6 µM; 220,000 tested, 0.45% active; AID 1359; in the data active means activation above about 27%;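 further: cells stimulated with NPY near EC25 plus isoproterenol at EC100; 0% = vehicle plus submaximal agonist and 100% = vehicle plus saturating agonist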
NPY Y1 blocker – antagonists of human neuropeptide Y receptor Y1 | AID 1040 | inhibition, % at 3.6 µM | 200,000 tested, 1% active | P25929 | HEK293-CNG Y1 cells, membrane potential fluorescence; NPY at EC95, then isoproterenol;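 active means inhibition above the campaign mean inhibition of all tested compounds plus 3 SD, cut at about 20% in these data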;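 further: 0% = DMSO wells given NPY plus isoproterenol and 100% = isoproterenol alone without NPY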
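Material: Y1- and CNG-channel-expressing HEK293 cells / Probe or stimulus: NPY 25 nM then isoproterenol 1 µM plus Ro 20-1724 25 µM / Doses: 3.6 µM single dose, DMSO 0.4% / Schedule: compound incubation 1 h at room temperature, readout 45 min post-stimulation / Signal: membrane potential fluorescence / Benchmarks: isoproterenol-only wells as full block versus NPY-plus-isoproterenol wells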
* hit, by the source's call; . = no result shown.

SMILES | NPY1 pot ag | NPY-Y2 antag | NPY-Y2 PAM-ag | NPY Y1 blocker
Cc1cc(C(C)(C)C)oc1C(=O)N(CC(=O)NC1CCCC1)c1c(C)cccc1C | 12 | 10 | -8 | 10
O=C(NC1CCCCCC1)c1cc(S(=O)(=O)N2CCOCC2)ccc1N1CCCCC1 | 18 | 9 | 0 | 6
CCN(c1ccccc1)S(=O)(=O)c1ccc(Cl)c(NC(=O)CSc2nnc(C)s2)c1 | 8 | . | -9 | 0
COC(=O)CCC(=O)NC(=S)Nc1cc(Cl)ccc1Cl | 2 | 5 | -14 | 3
COC(=O)CSc1nnc(-c2ccc(S(=O)(=O)NCc3ccccc3Cl)cc2)o1 | 80* | 0 | 81* | -17
CCC(c1nnnn1Cc1ccc(F)cc1)N1CCN(C2CCCCC2)CC1 (centres undefined) | -14 | 37* | -15 | 39*
Cc1c(C(c2ccccc2O)c2c(C)n(C)n(-c3ccccc3)c2=O)c(=O)n(-c2ccccc2)n1C | 5 | . | -1 | 2
Cc1ccc([N+](=O)[O-])c(OCC(O)CNC(C)(C)C)c1 (centres undefined) | 113* | . | 105* | .
CCOC(=O)c1c(C)n(C)c2ccc(O)c(CN(C)C)c12 | 75* | 5 | 70* | -5
COc1cccc(OCC(O)CN2CCN(c3ccccc3)CC2)c1 (centres undefined) | 18 | . | -17 | .
Cc1onc(-c2c(Cl)cccc2Cl)c1C(=O)N=C(N)N1CCCC1 | -1 | . | 16 | .
CC(C)(C)n1nnnc1C(c1ccc(Cl)cc1)N(Cc1cccnc1)Cc1ccco1 (centres undefined) | -23 | 28* | -14 | 25*
Cc1cc(C)cc(NC(=S)NCCN(C2CCCCC2)C2CCCC2)c1 | -14 | . | -21 | 21*
COCc1c(C(=O)OC/C(O)=C(\C#N)c2nc3ccccc3[nH]2)oc2ccccc12 | -10 | . | -23 | 20*
COc1cccc(CC2(CO)CCN(CC3=CC[C@H]4C[C@@H]3C4(C)C)CC2)c1 | -26 | . | -16 | 18
CCn1nc(CC(=O)Nc2nnc(CC(=O)N3CCOCC3)s2)c2ccccc2c1=O | -28 | 3 | -4 | 5
O=C(C1CCN(Cc2ccc(F)cc2)CC1)N(CCO)Cc1ccccc1 | -15 | 3 | 3 | 3
O=C(Cn1nnc(-c2cccc(C(F)(F)F)c2)n1)NC(=O)NCc1ccco1 | -37 | 21* | -23 | 14
Cn1c(C(=O)NCc2ccccn2)cc2c(=O)n(C)c3ccccc3c21 | 37* | -7 | 42* | -12
COc1ccc(NC(=O)c2ccc(OC(F)F)cc2)cc1Cl | -14 | 3 | -4 | 6
Cc1ccc(Nc2nc(N3CCOCC3)c3ccccc3n2)cc1 | -38 | 8 | -53 | 23*
COc1ccc(NS(=O)(=O)c2cc(OC)ccc2NC(=O)c2cc(C)oc2C)cc1 | 25 | 5 | 24 | 20*
CC(C)NCC(O)COC1C2CC3CC(C2)CC1C3 (centres undefined) | 48* | . | 32* | -9
O=c1cc(N=Nc2ccc(Cl)cc2)[nH]c(=O)[nH]1 | 24 | . | -37 | .
CCOC(=O)c1c(-c2ccccc2)csc1NC(=O)CSc1nc(N)cc(N)n1 | 0 | -1 | 1 | -1
SMILES | NPY1 pot ag | NPY-Y2 antag | NPY-Y2 PAM-ag | NPY Y1 blocker
CCCN1Cc2cccc(C(=O)N3CCN(c4ccc(OC)cc4)CC3)c2C1=O | 6 | . | -4 | -4
Cc1ccc(-n2c(-c3ccc(Br)cc3)c[n+]3c2CCc2ccc4cccnc4c2-3)cc1 | -74 | 70* | -29 | 54*
CN(C)CCNC(=O)COc1ccc(Cl)cc1Cl | -17 | 5 | -11 | -8
O=C1CCC(/C=C/c2ccccc2)=NN1Cc1ccc(Cl)c(Cl)c1 | -34 | 25* | -10 | 20*
Cc1cc(N2CCC(C)CC2)nc(-c2ccccc2O)n1 | -1 | . | -20 | .
CCCC(c1nnnn1Cc1ccc(F)cc1)N1CCN(C2CCCCC2)CC1 (centres undefined) | -17 | 31* | -6 | 23*
COCCCn1c(=N)c(C(=O)NC2CCCCC2)cc2c(=O)n3ccccc3nc21 | -11 | 20* | 14 | 15
Cc1ccc(OCC(=O)O/N=C(\N)Cc2ccc(Cl)cc2)cc1 | -56 | 21* | -21 | 22*
CSc1nnc2c3ccccc3n(CCc3ccccc3)c2n1 | -20 | 28* | -12 | 29*
COc1cc(/C=N/NS(=O)(=O)c2ccc(C(C)(C)C)cc2)cc([N+](=O)[O-])c1O | -13 | . | -11 | -6
CC(C)(C)NC[C@H](O)COc1nsnc1N1CCOCC1 | 118* | 1 | 104* | -11
O=C(COc1ccc(/C=N/NS(=O)(=O)c2ccccc2)cc1)Nc1cccc(Cl)c1 | 25 | 18* | 8 | 43*
Cc1ccc2cc(CN(CCN3CCCC3)C(=O)Nc3ccccc3)c(=O)[nH]c2c1C | -32 | 6 | -31 | 15
O=C(Nc1cc(S(=O)(=O)N2CCCCC2)ccc1O)c1ccccc1NS(=O)(=O)c1ccc(F)cc1 | 18 | -1 | 20 | 3
Nc1ccc(C(=O)Nc2cccc(N)c2)cc1 | -4 | . | 2 | .
O=C(NCc1ccco1)C(c1ccncc1)N(C(=O)Cc1cccs1)c1ccccc1 (centres undefined) | 1 | . | -14 | 5
CC(C)c1nc2oc3c(N(C)CCO)ncnc3c2c2c1CCC2 | -3 | . | 4 | .
CN(C)c1ccc(NC(=O)CN2CCC(O)(c3ccccc3)CC2)cc1 | 3 | . | -1 | 3
Cc1cc(C)n(-c2nc(SCCN(C)C)c3c4c(sc3n2)COC(C)(C)C4)n1 | -167 | 78* | -59 | 147*
Cc1cc2c(OCC(O)CNC3CCCCC3)cccc2[nH]1 (centres undefined) | 110* | . | 103* | -11
Cc1ccc(-c2[nH]nc(N)c2N=Nc2cccc(Cl)c2C)cc1 | 46* | -3 | 17 | -1
CN1C(=O)C(C(=O)NC(C)(C)C)C2c3ccccc3OC13CCCCC23 (centres undefined) | 11 | -1 | 14 | 3
Cc1ccc(NC(=O)C23CCC(C)(C(=O)[C@H]2Br)C3(C)C)cc1 (some centres undefined) | 8 | . | -4 | .
COc1cccc2c1C(=O)C=C(C)C2=O | 51* | 0 | 34* | 5
CCOC(=O)c1c(NC(=O)CN2CCCCC2)sc2c1CCN(C(=O)OCC)C2 | -29 | 36* | -10 | 56*
SMILES | NPY1 pot ag | NPY-Y2 antag | NPY-Y2 PAM-ag | NPY Y1 blocker
CCOCC(=O)N1CCN(c2ccccc2OC)CC1 | -8 | . | -2 | 3
Cc1ccc(CNC(=O)CSc2nc3c(sc4ccccc43)c(=O)n2CCCN2CCCC2)cc1 | -32 | . | -22 | 21*
Cc1cccc(C)c1NC(=O)CN(C)CC(=O)Nc1ccccc1Oc1ccccc1 | -2 | . | 2 | 21*
COC(=O)C(=C/C(C)=C/c1cccnc1)C(=O)OC | -2 | . | -3 | 1
N#Cc1nc(COc2ccc(Br)cc2)oc1N1CCCC1 | -23 | 22* | -49 | 27*
O=C1c2ccccc2-c2onc3ccc(NCc4ccco4)c1c23 | 53* | 6 | 53* | -6
CCSc1nnc(NC(=O)NC(CC)(C(F)(F)F)C(F)(F)F)s1 | 47* | 0 | 23 | 1
Cc1cc(N(CCO)CCO)ccc1N=Nc1cc(F)ccc1F | 62* | . | 69* | -17

Screening results deposited in PubChem BioAssay by The Scripps Research Institute Molecular Screening Center.
